Data from ChEMBL document CHEMBL1155659, “Chemistry of sponges. 19. Novel bioactive metabolites from Hamigera tarangaensis” (J Nat Prod, 2000).
The source made the active and inactive calls. No cut-off for these calls is given here.

Assays:
Enterovirus C = experiment: Antiviral activity against Poliovirus; format: functional
How it was run: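 Disk assay at 132 μg per disk, scored as percent virus inhibition, with cytotoxicity assessed across the whole well.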

P388 = experiment: Cytotoxicity against mouse P388 cells; format: functional, cell-based
Bacillus subtilis [1] = experiment: Antibacterial activity against Bacillus subtilis at 96 ug; format: functional; conditions: read-out: IZ
Bacillus subtilis [2] = experiment: Antibacterial activity against Bacillus subtilis at 150 ug; format: functional; conditions: read-out: IZ
Herpesviridae sp. = experiment: Antiviral activity against Herpesvirus; format: functional
How it was run: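 Disk-based antiviral test, sample loaded at 132 μg per disk onto herpes-virus-infected cell wells; read-out is percent virus inhibition, with cytotoxicity scored across the whole well.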

Candida albicans = experiment: Antifungal activity against Candida albicans; format: functional, organism-based
[3] = tested on: Trichophyton mentagrophytes; experiment: Antifungal activity against Trichophyton mentagrophytes; format: functional, organism-based
Bacillus subtilis [4] = experiment: Antibacterial activity against Bacillus subtilis at 156 ug; format: functional; conditions: read-out: IZ
Escherichia coli = experiment: Antibacterial activity against Escherichia coli; format: functional, organism-based
Bacillus subtilis [5] = experiment: Antibacterial activity against Bacillus subtilis; format: functional, organism-based

| Structure (SMILES) | Activity (Enterovirus C) | IC50 (P388) [µM] | zone of inhibition at 96 µg/disc (Bacillus subtilis [1]) [mm] | zone of inhibition at 150 µg/disc (Bacillus subtilis [2]) [mm] | Activity (Herpesviridae sp.) | Activity (Candida albicans) | Activity [3] | zone of inhibition at 156 µg/disc (Bacillus subtilis [4]) [mm] | Activity (Escherichia coli) | Activity (Bacillus subtilis [5]) | inhibition (INH) (Enterovirus C) [%] | inhibition (INH) (Herpesviridae sp.) [%] |
| --- | --- | --- | --- | --- | --- | --- | --- | --- | --- | --- | --- | --- |
| Cc1cc([C@H]2[C@@H](C(C)C)CC[C@@]2(C)CC(=O)O)c2c(c1Br)O[C@H](C)NC2=O | inactive | 74.2 | 3 | 3 | inactive | inactive | inactive | 3 | inactive | – | – | – |
| COC(=O)[C@]1(O)C(=O)c2c(O)cc(C)cc2[C@H]2[C@@H](C(C)C)CC[C@]21C | inactive | – | – | – | inactive | inactive | inactive | – | inactive | – | – | – |
| COC(=O)[C@]1(O)C(=O)c2c(cc(C)c(Br)c2O)[C@H]2[C@@H](C(C)C)CC[C@]21C | inactive | – | – | – | inactive | inactive | inactive | – | inactive | inactive | – | – |
| Cc1c(Br)c(O)c2c(c1Br)[C@H]1[C@@H](C(C)C)CC[C@@]1(C)C(=O)C2=O [4-BROMOHAMIGERAN B] | inactive | 13.9 | – | – | inactive | inactive | inactive | – | inactive | – | – | – |
| Cc1cc2c(c(O)c1Br)C(=O)C(=O)[C@]1(C)CC[C@H](C(C)C)[C@H]21 [HAMIGERAN B] | – | – | – | – | – | inactive | – | – | inactive | – | 100 | 100 |
| CC(=O)O[C@H]1C(=O)C(=O)c2c(cc(C)c(Br)c2O)[C@H]2[C@@H](C(C)C)CC[C@@]12C [HAMIGERAN C] | inactive | 16 | 3 | 3 | inactive | inactive | – | 3 | inactive | – | – | – |
| Cc1cc2c3c(c1Br)O[C@H](C)N=C3C(=O)C[C@]1(C)CC[C@H](C(C)C)[C@H]21 [HAMIGERAN D] | inactive | 8 | 3 | 3 | inactive | inactive | – | 3 | inactive | – | – | – |
| CCOC(=O)c1c([C@H]2[C@@H](C(C)C)CC[C@@]2(C)C(=O)OCC)cc(C)c(Br)c1OCC [TRYETHYLHAMIGERAN E] | inactive | 54.2 | – | – | inactive | inactive | inactive | – | inactive | inactive | – | – |
